SENP8 block-1 – human SENP8 protease inhibitors, primary screen, biochemical, fluorescence, Nedd8 protein substrate, uHTS; Sentrin-specific protease 8 (Homo sapiens), Q96LD8; recombinant SENP8; inhibition, % at 20 µM; 0.64% of 360,000 active; AID 602440, 2012; in the data active means inhibition mostly above about 40%, no sharp cut-off; inactive means mostly below about 27%
Target sequence (Q96LD8 whole entry, looked up): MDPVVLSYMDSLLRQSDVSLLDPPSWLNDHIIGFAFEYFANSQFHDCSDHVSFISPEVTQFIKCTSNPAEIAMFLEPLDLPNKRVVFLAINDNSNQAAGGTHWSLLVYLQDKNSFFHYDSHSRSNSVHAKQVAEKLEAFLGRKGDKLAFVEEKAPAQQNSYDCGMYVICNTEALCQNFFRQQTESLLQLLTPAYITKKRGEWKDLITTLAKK
SENP7 block – SENP7 protease inhibitors, primary screen, biochemical, luminescence, uHTS; inhibition, % at 5 µM; Sentrin-specific protease 7 (Homo sapiens), Q9BQF6; 1.5% of 330,000 active; AID 434973, 2010; recombinant SENP7, Z-RLRGG-aminoluciferin luminescence, 40 min;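 active means inhibition above about 50% at the single test dose, limit read from the data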;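 further: plate controls were DMSO with enzyme for no effect and no enzyme buffer wells for full effect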
SENP6 inh – SENP6 protease inhibitors, primary screen, biochemical, luminescence, uHTS | Sentrin-specific protease 6 (Homo sapiens), Q9GZR1 | Recombinant SENP6 catalytic domain, aminoluciferin luminescence | inhibition, % at 10 µM | 1.8% of 330,000 active | AID 2599, 2010;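 active means inhibition above about 50% at the single tested dose, limit read from the data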;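 further: plate controls were DMSO wells with enzyme for no effect and DMSO wells lacking enzyme for full effect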
SENP8 block-2 – SENP8 protease inhibitors, primary screen, biochemical, luminescence. Sentrin-specific protease 8 (Homo sapiens), Q96LD8. purified SENP8, Z-RLRGG-aminoluciferin cleavage. inhibition, % at 10 µM. 1.2% of 330,000 active; in the data active means inhibition above about 50%
SENP1 inh – human SENP1 catalytic domain inhibitors, primary screen, biochemical, FRET, uHTS; recombinant SENP1 catalytic domain, CyPet-SUMO1-YPet FRET cleavage; AID 624204, 2012; Sentrin-specific protease 1 (Homo sapiens), Q9P0U3; inhibition, % at 10 µM; 0.21% of 360,000 active;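 active means inhibition at least 30% at 10 µM, raw YFP signal under a set limit, fluorescence ratio 0.5 to 1.5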;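 further: 0% = enzyme with DMSO and 100% = no enzyme wells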
Target sequence (Q9P0U3 419-644 limits assumed): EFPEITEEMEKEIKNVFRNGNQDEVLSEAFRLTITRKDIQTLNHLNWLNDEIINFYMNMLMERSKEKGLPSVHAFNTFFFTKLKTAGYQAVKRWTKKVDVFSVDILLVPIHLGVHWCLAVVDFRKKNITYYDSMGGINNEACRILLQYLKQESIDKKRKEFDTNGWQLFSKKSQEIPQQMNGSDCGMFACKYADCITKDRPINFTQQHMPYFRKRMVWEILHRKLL
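Test system: hSENP1 catalytic domain, recombinant; Amount: 20 pM final SENP1 enzyme; Medium: Tris pH 8 buffer plus EDTA, NaCl, BME, BSA, NP40, catalase; Schedule: 50 min enzyme reaction, room temperature, light-protected; Technique: FRET fluorescence in CFP and YFP emission channels; Controls: no-enzyme wells low, DMSO-plus-enzyme wells high control.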
Platelet DG rel – inhibitors of platelet dense granule secretion, primary screen, cell-based, MLPCN, human platelets; human platelet-rich plasma, SFLLRN dense granule ATP release, luminescence; inhibition, %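 (compounds screened at 7.5 µM in platelet-rich plasma)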; 0.22% of 300,000 active; AID 1663, 2009;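 active means mean replicate score, as percent of positive control, at or above 50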
SENP8 confirm – SENP8 protease inhibitors, retest, confirmation, biochemical, luminescence, single concentration; Recombinant SENP8, Z-RLRGG-aminoluciferin luminescence, 60 min; shares compounds with SENP7 block; 40% of 6,200 active; inhibition, % at 12.5 µM;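 active means mean inhibition across replicates above about 50%, limit read from the data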
SENP6 confirm – SENP6 protease inhibitors, confirmation, biochemical, luminescence, single concentration | shares compounds with SENP7 block | recombinant SENP6, Z-RLRGG-aminoluciferin luminescence | inhibition, % at 12.5 µM | 58% of 6,200 active | AID 488915, 2010
SENP7 conf – SENP7 protease inhibitors, retest, confirmation, biochemical, luminescence, single concentration. inhibition, % at 12.5 µM. 69% of 6,200 active. recombinant SENP7, Z-RLRGG-aminoluciferin luminescence, 40 min. shares compounds with SENP7 block
Casp3 SENP sel – caspase-3 protease inhibitors, confirmation, selectivity assay for SENP inhibitor project, biochemical, single concentration. shares compounds with SENP7 block. purified caspase-3, Z-DEVD-aminoluciferin luminescence, 60 min. inhibition, % at 12.5 µM. 60% of 6,200 active. AID 488918, 2010;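 active means mean inhibition above about 50%, limit read from the data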;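 further: plate controls were enzyme with DMSO for no effect and wells without caspase-3 for full effect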
SENP luc ctr – luminescence interference (SENP counter-screen); shares compounds with SENP7 block; Pre-incubated SENP8/Z-RLRGG-aminoluciferin, luciferase luminescence interference; 39% of 6,200 active; inhibition, % at 12.5 µM;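 active means mean inhibition above about 50% when retested at one dose, limit read from the data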;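 further: plate controls were DMSO wells with completed reaction for no effect and substrate without enzyme for full effect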
The depositor's hits bear a star; i = inactive; x = no result given. Hits are enriched below; roughly 2.6% of the tested compounds scored in any of these assays.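 How the source made its calls, unless noted: active means mean inhibition above about 50% in the one-dose retest (limit read from the data); inactive means the rest.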

SMILES	SENP8 block-1	SENP7 block	SENP6 inh	SENP8 block-2	SENP1 inh	Platelet DG rel	SENP8 confirm	SENP6 confirm	SENP7 conf	Casp3 SENP sel	SENP luc ctr
COc1ccc(C(=O)N2CCC3(CC2)OCCO3)cc1	13	-6	-8	6	2	-2	x	x	x	x	x
CN(C)C(=O)Oc1ccc(-c2cn3cc(Cl)ccc3n2)cc1	-190	94*	-1	91*	2	20	-24	93*	102*	97*	44
CCC(C)N1C(=O)NC(=O)C2(Cc3c(ccc4ccccc34)N(C)C2)C1=O (stereo not given)	-28	16	76*	11	-29	1	-20	-7	-6	-6	-6
COc1ccc(Cn2c(N)c(C(=O)NCc3ccco3)c3nc4ccccc4nc32)cc1	-415	28	58*	25	-25	-1	-4	-6	-4	-1	-6
Cc1ccc(N2C(=O)NC(=O)/C(=C\c3cc(C)n(-c4sc5c(c4C#N)CCCC5)c3C)C2=O)cc1	8	3	0	1	-5	-6	x	x	x	x	x
C[C@]12CCC3C(CC[C@H]4C[C@@H](O)CC[C@]34C)C1C[C@@H](Br)[C@@H]2O (stereo not given in full)	x	-6	-15	-9	x	x	x	x	x	x	x
COC(=O)c1nc(-c2ccc3c(n2)C(=O)C(N)=C(OC)C3=O)c(N)c(-c2ccc(OC)c(OC)c2O)c1C	49*	13	76*	81*	10	3	-8	-3	10	-2	-4
CC(C)OC(=O)c1c(N)n(CC2CCCO2)c2nc3ccccc3nc12 (stereo not given)	i	39	51*	39	-127	-8	6	3	0	-2	-1
O=C(Nc1ccccc1)c1c(O)[nH]c(=S)[nH]c1=O	-3	61*	63*	52*	2	-1	62*	54*	88*	82*	60*
Nc1ccccc1C(=O)OCCc1ccccc1	-387	75*	76*	73*	0	x	69*	75*	92*	60*	67*
CCCC(=O)Nc1cc(C(=O)N2CCC3(CC2)OCCO3)ccc1S(=O)(=O)c1ccc(C)cc1	-5	9	-15	-4	0	0	x	x	x	x	x
c1ccc(CN2COC3CCCCCC32)cc1 (stereo not given)	5	x	x	x	-2	x	x	x	x	x	x
CCOC(=O)c1ccc2[nH]c(-c3ccc(S(=O)(=O)F)cc3)cc(=O)c2c1	-262	-8	-19	-4	-28	-8	x	x	x	x	x
CC(C)[C@@]1(NC(=O)[C@@H]2C[C@@H]3c4cccc5[nH]cc(c45)C[C@H]3N(C)C2)O[C@@]2(O)[C@@H]3CCCN3C(=O)[C@H](Cc3ccccc3)N2C1=O	-85	7	5	12	7	0	x	x	x	x	x
Nc1c(C(=O)OC2CCCCC2)c2nc3ccccc3nc2n1CC1CCCO1 (stereo not given)	-281	7	17	5	-116	-6	x	x	x	x	x

Bioassay records: PubChem, several laboratories
